Source: ChEMBL document CHEMBL1137414, “3'-Substituted 7-halogenoindirubins, a new class of cell death inducing agents” (J Med Chem, 2006)

How the values were obtained:
BP8 = experiment: Survival of […] AhR -/- BP8 cells after 48 hrs by MTS reduction assay; type: functional, cell-based
[1] = target: Cyclin-dependent kinase 5/CDK5 activator 1 (Homo sapiens, UniProt Q00535); experiment: (§1) Inhibition of mammalian CDK5/p25; type: protein-complex assay
Procedure, shortened: (§2)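 Recombinant CDK5 and p25, each expressed in E. coli as GST fusions and affinity-purified on glutathione agarose, mixed in equal amounts. Phosphate incorporation onto P81 paper read by scintillation counting, blank subtracted. Activity taken as % of uninhibited. IC50 from dose-response curves.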

F1 (hepatoma cell line) = experiment: Survival of mouse F1 cells after 48 hrs by MTS reduction assay; details: F1
SH-SY5Y [2] = experiment: Death of human SH-SY5Y cells in absence of 20 uM Q-VD-OPh by MTS reduction assay; type: functional, cell-based; details: read-out: IC50
SH-SY5Y [3] = experiment: Survival of human SH-SY5Y cells after 48 hrs by MTS reduction assay; type: functional, cell-based; details: Homo sapiens, SH-SY5Y, 48 h
PC-3 = experiment: Survival of human PC3 cells after 48 hrs by MTS reduction assay; type: functional, cell-based; details: Homo sapiens, PC-3, 48 h
SH-SY5Y [4] = experiment: Death of human SH-SY5Y cells in presence of 20 uM Q-VD-OPh by MTS reduction assay; type: functional, cell-based; details: Homo sapiens, SH-SY5Y
Huh-7 = experiment: Survival of human Huh7 cells after 48 hrs by MTS reduction assay; type: functional, cell-based
SH-SY5Y [5] = experiment: Survival of human SH-SY5Y cells at 25 uM by MTS reduction assay; type: functional, cell-based; details: for viability at 25 µM: Homo sapiens, SH-SY5Y, read-out: Survival
Procedure, shortened: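 Viability was read by MTS reduction and expressed as percent of untreated cells, as the average ± SE of three independent measurements, representative of two independent experiments.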

HEK293 = experiment: Survival of human HEK293 cells after 48 hrs by MTS reduction assay; type: functional, cell-based
SH-SY5Y [6] = experiment: Death of human SH-SY5Y cells at 25 uM after 48 hrs by LDH release assay; type: functional
Procedure, shortened: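 SH-SY5Y human neuroblastoma cells were grown in DMEM with 2 mM L-glutamine, antibiotics and 10% FCS at 37 °C under 5% CO2. […] Lactate dehydrogenase release was measured 48 h after addition and expressed as percent cell death.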

A549 = experiment: Survival of human A549 cells after 48 hrs by MTS reduction assay; type: functional, cell-based
SH-SY5Y [7] = experiment: Survival of human SH-SY5Y cells after 24 hrs by MTS reduction assay; type: functional, cell-based; details: Homo sapiens, SH-SY5Y, 24 h
[8] = Inhibition of starfish CDK1/cyclin B in presence of 15 uM ATP; parameters: species or system Marthasterias glacialis
HT-29 = experiment: Survival of human HT29 cells after 48 hrs by MTS reduction assay; type: functional, cell-based
MDA-MB-231 = experiment: Survival of human MDA-MB-231 cells after 48 hrs by MTS reduction assay; type: functional, cell-based
Procedure, shortened: (§3)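 Viability read by MTS reduction. IC50 taken from dose-response curves, triplicate measurements. HCT116 grown in McCoy's 5A with 10% FCS. MDA-MB-231 grown in DMEM with 10% FCS and seeded at 7500 cells/well.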

HCT-116 = experiment: Survival of human HCT116 cells after 48 hrs by MTS reduction assay; type: functional, cell-based; procedure, shortened: as §3
[9] = Survival of mouse F1 cells after 48 hrs by MTS reduction assay; details: Mus musculus, F1, 48 h
[10] = target: Cyclin-dependent kinase 5/CDK5 activator 1 (Homo sapiens, UniProt Q00535+Q15078); experiment: as §1; type: protein-complex assay; procedure, shortened: as §2
Cyclin-dependent kinase 5/CDK5 activator 1 (Homo sapiens, UniProt Q00535+Q15078), sequence (Q00535 whole entry): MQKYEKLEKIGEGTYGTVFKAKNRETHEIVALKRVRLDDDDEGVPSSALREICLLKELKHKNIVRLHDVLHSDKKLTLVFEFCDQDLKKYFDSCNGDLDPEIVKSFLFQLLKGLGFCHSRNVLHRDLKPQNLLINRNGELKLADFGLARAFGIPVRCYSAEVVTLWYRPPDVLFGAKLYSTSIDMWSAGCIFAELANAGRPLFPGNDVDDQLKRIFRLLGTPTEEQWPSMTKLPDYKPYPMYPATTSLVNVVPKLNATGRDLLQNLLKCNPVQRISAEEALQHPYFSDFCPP
Cyclin-dependent kinase 5/CDK5 activator 1 (Homo sapiens, UniProt Q00535+Q15078), sequence (Q15078 whole entry): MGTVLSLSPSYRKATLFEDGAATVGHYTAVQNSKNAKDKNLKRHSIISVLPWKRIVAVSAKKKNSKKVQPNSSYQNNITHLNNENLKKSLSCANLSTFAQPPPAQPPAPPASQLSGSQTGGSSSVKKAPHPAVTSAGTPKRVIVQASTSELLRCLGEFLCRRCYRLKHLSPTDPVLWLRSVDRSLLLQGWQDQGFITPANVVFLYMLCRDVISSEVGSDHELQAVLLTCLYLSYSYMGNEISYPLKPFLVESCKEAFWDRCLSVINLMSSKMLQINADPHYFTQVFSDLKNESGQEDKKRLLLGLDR

Cyclin-dependent kinase 5/CDK5 activator 1 (Homo sapiens, UniProt Q00535), sequence (Q00535 whole entry, the tested form may be a part): as the sequence (Q00535 whole entry) above
Cyclin-dependent kinase 5/CDK5 activator 1 (Homo sapiens, UniProt Q00535), sequence (Q15078 whole entry, further chain, the tested form may be a part): as the sequence (Q15078 whole entry) above

SMILES	IC50 (BP8; Mus musculus, BP8, 48 h) [µM]	IC50 [1] [µM]	IC50 (SH-SY5Y [2]; Homo sapiens, SH-SY5Y) [µM]	IC50 (SH-SY5Y [3]) [µM]	IC50 (PC-3) [µM]	IC50 (SH-SY5Y [4]) [µM]	IC50 (Huh-7; Homo sapiens, Huh-7, 48 h) [µM]	Survival (SH-SY5Y [5]) [%]	IC50 (HEK293; hek293) [µM]	Activity (SH-SY5Y [6]) [%]	IC50 (SH-SY5Y [7]) [µM]	IC50 [8] [µM]	IC50 (HT-29; ht-29) [µM]	IC50 (MDA-MB-231; Homo sapiens, MDA-MB-231, 48 h) [µM]	IC50 [9] [µM]	viability at 25 µM (SH-SY5Y [5]) [%]	IC50 (A549; Homo sapiens, A549, 48 h) [µM]	IC50 (HCT-116; Homo sapiens, HCT-116, 48 h) [µM]	IC50 [10] [µM]	other results
CN(C)CCO/N=C1/C(c2c(O)[nH]c3c(Br)cccc23)=Nc2ccccc21.Cl	> 30	> 10	1.1	1	15	> 25	11.2	5	3	84	2.1	> 10	2.4	18.8						IC50 (F1 (hepatoma cell line)): 1.7 µM; IC50 (A549; a549): 5.8 µM; IC50 (HCT-116; hct-116): 2 µM
Cl.Cl.Oc1[nH]c2c(Br)cccc2c1C1=Nc2ccccc2/C1=N\OCCN1CCNCC1	5.4	> 10	6.2	6	6	6.8			1.9	100	6	> 10	1.9	5.1	1.4	3	6	5.1		IC50 (Huh-7; huh-7): 2 µM
Cl.Cn1c(O)c(C2=Nc3ccccc3/C2=N\OCCN2CCCC2)c2cccc(Br)c21		> 10	5	4	19	13		1	8	94	7.3	> 10	5.4		2.9		14.6			IC50 (BP8; bp8): 7.5 µM; IC50 (Huh-7; huh-7): 5.6 µM; IC50 (MDA-MB-231; mda-mb-231): 12 µM; IC50 (HCT-116; hct-116): 5.1 µM
Cl.Oc1[nH]c2c(Br)cccc2c1C1=Nc2ccccc2/C1=N\OCCN1CCCC1	> 30	> 10		2	30		13.6			80	3.1	> 100		> 30	3.1	12	16	3.8		IC50 (SH-SY5Y [2]; sh-sy5y): 2.8 µM; IC50 (HEK293; Homo sapiens, HEK293, 48 h): > 30 µM
CCN(CC)CCO/N=C1/C(c2c(O)[nH]c3c(Br)cccc23)=Nc2ccccc21								49											> 10	
CCN(CC)CCO/N=C1/C(c2c(O)[nH]c3c(Br)cccc23)=Nc2ccccc21.Cl (stereo in doubt; 13ls)								72											> 10	
O=Nc1c(-c2c(O)[nH]c3c(Br)cccc23)[nH]c2ccccc12	19.4		7	7.1	19.8	7	9			94	8			10.5	8	4	21.8	6.2		IC50 (HEK293; Homo sapiens, HEK293, 48 h): 12.3 µM; IC50 (HT-29; Homo sapiens, HT-29, 48 h): 21.2 µM
CCN(CC)CCO/N=C1/C(c2c(O)n(C)c3c(Br)cccc23)=Nc2ccccc21								83											> 10	
